# Measured values gathered from unrelated publications.
# Compare with care: the assays were run in different laboratories.
# Target: Tyrosine-protein kinase HCK (HCK, Homo sapiens, UniProt P08631)
SMILES,observed,action,method,tested at,endpoint,value
Cn1cc(-c2cc(F)cc(N3CCn4c(cc5c4CCCC5)C3=O)c2CO)cc(Nc2ccc(N3CCN(C4COC4)CC3)cn2)c1=O,enzyme activity,inhibitor,,0.1 µM,inhibition,9%
CC(C)(C)c1cc(C=C(C#N)C#N)cc(Br)c1O,enzyme activity,inhibitor,,0.5 µM,remaining activity,66.1%
Cn1cncc1[C@@](O)(COc1ccc(C#N)cc1-c1ccc(OC(F)(F)F)cc1)c1ccc(C#N)cc1,cell-free assay,,competition with immobilised ligand,1 µM,remaining binding,100%
COc1ncccc1-c1cnn2ccc(N3CCN(C(=O)OC(C)C)CC3)nc12,binding,,competition with immobilised ligand,1 µM,remaining binding,60%
Nc1ncc(-c2nc(N3CCOCC3)nc(N3CCOCC3)n2)c(C(F)F)n1,binding,,competition with immobilised ligand,10 µM,remaining binding,77%
O=c1[nH]c2ccccc2n1C1CCN(Cc2ccc(-c3[nH]c4cc5ncnc5cc4nc3-c3ccccc3)cc2)CC1,cell-free assay,,,0.5 µM,remaining signal,99.6%
N#CC1(c2ccccn2)CCN(Cc2cc(C(=O)O)c(=O)n3ccccc23)CC1,cell-free assay,,competition with immobilised ligand,1 µM,remaining binding,100%
Cn1cc(-c2cccc(N3CCc4c(sc5c4CC(C)(C)C5)C3=O)c2CO)cc(Nc2ccncn2)c1=O,enzyme activity,inhibitor,,1 µM,inhibition,6%
Cc1nn(C)cc1-c1nc2c(N3CCN(Cc4ccc(Cl)cc4)CC3)c(Cl)cnc2[nH]1,binding,,competition with immobilised ligand,1 µM,remaining binding,100%
COc1cc(Nc2ncc(F)c(Nc3ccc4c(n3)NC(=O)C(C)(C)O4)n2)cc(OC)c1OC,binding,,competition with immobilised ligand,10 µM,inhibition,98%
